Test results reported in ChEMBL document CHEMBL4699593, “Identification of 2,4-Disubstituted Imidazopyridines as Hemozoin Formation Inhibitors with Fast-Killing Kinetics and In Vivo Efficacy in the Plasmodium falciparum NSG Mouse Model” (J Med Chem, 2020).
Values after ≈ are worked out from the molar mass of the structure shown.

Tests used:
[1] = biological target: Voltage-gated inwardly rectifying potassium channel KCNH2 (Homo sapiens, UniProt Q12809); assay: Inhibition of human ERG by patch clamp method
Voltage-gated inwardly rectifying potassium channel KCNH2, sequence (Q12809 whole entry): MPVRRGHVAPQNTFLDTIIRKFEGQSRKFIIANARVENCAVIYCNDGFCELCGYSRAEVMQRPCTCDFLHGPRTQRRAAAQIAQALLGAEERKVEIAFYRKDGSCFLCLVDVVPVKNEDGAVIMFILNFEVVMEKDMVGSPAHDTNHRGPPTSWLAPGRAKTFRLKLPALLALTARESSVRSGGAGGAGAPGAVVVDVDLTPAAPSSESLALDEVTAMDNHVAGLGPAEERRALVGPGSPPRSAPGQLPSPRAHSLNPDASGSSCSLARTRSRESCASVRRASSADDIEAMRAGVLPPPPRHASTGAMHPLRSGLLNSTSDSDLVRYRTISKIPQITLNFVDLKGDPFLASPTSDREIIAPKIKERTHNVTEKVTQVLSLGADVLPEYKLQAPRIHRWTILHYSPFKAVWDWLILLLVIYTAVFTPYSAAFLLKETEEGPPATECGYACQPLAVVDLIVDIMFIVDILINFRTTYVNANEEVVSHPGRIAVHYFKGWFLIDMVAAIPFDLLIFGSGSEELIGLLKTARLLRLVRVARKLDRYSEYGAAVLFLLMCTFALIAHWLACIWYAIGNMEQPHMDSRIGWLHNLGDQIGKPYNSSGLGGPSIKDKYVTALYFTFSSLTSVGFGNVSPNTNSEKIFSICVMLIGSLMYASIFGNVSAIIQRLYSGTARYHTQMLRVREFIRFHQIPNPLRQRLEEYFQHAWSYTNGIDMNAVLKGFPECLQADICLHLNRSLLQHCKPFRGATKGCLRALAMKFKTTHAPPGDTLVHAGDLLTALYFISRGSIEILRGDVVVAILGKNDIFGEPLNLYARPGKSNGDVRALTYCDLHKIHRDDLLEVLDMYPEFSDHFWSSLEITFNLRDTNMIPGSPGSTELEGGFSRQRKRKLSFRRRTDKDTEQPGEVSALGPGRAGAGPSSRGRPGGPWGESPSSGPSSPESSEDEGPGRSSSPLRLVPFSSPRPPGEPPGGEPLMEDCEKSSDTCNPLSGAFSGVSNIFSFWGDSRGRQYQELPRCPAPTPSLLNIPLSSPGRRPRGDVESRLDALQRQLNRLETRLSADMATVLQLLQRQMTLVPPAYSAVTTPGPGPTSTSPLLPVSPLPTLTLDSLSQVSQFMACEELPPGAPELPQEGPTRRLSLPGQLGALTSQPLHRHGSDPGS

[2] = tested on: Plasmodium falciparum; assay: Antiplasmodial activity against multidrug-resistant asexual blood stage Plasmodium falciparum K1 strain assessed as reduction in parasite growth after 72 hrs by NBT reagent based LDH assay; type: functional, organism-based; conditions: K1, 72 h
Summary of the method: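 Asexual blood-stage K1 (multidrug-resistant) parasites were read out by the parasite lactate dehydrogenase (pLDH) assay. […] Most individual values varied less than 2× (maximum 3×).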

[3] = tested on: Plasmodium falciparum; assay: Antiplasmodial activity against multidrug-sensitive asexual blood stage Plasmodium falciparum NF54 strain assessed as reduction in parasite growth after 72 hrs by NBT reagent based LDH assay; type: functional, organism-based; conditions: NF54, 72 h
[4] = Apparent intrinsic clearance in mouse liver microsomes at 0.1 uM in presence of NADPH by LC-MS/MS analysis; type: ADME, Microsome
Summary of the method: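 Compound was incubated with mouse liver microsomes for 30 min. Apparent intrinsic clearance (CL_int,app) is reported in μL/min/mg.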

[5] = Aqueous solubility of compound in phosphate buffer saline at pH 6.5 incubated for 20 hrs under shaking condition by shake-flask method based HPLC-DAD analysis; type: physicochemical; conditions: phosphate buffered saline
Summary of the method: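 Equilibrium aqueous solubility was measured at pH 6.5 using a miniaturized shake-flask method.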

[6] = tested on: CHO; assay: Cytotoxicity against CHO cells assessed as reduction in cell viability by MTT assay; type: cell-based, Cricetulus griseus; conditions: chinese hamster
Summary of the method: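 Cytotoxicity was measured in Chinese hamster ovary (CHO) cells and reported as CC50. The selectivity index is CC50 divided by NF54 IC50.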

[7] = Dissociation constant, pKa of compound; type: physicochemical
[8] = Terminal half life in Balb/C mouse at 20 mg/kg, po by LC-MS/MS analysis; type: ADME, organism-based; conditions: in vivo, read-out: beta t1/2 (converted)
Summary of the method: (§1)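 Healthy Balb/c mice were given the compound i.v. or orally. Parameters come from non-compartmental analysis: AUC from 0 h to t_last, blood clearance, volume at steady state, terminal half-life, Tmax. Oral bioavailability F is derived from the i.v. and p.o. data.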

[9] = Cmax in Balb/C mouse at 2 mg/kg, iv by LC-MS/MS analysis; type: ADME, organism-based; design: route intravenous, dose 2 mg/kg; conditions: in vivo
Summary of the method: (§2)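 Healthy Balb/c mice dosed i.v. or orally. Parameters come from non-compartmental analysis of compound concentration over time. […] Clearance is blood clearance (CL_b).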

[10] = Tmax in Balb/C mouse at 20 mg/kg, po by LC-MS/MS analysis; type: ADME, organism-based; conditions: in vivo; summary of the method: as §1
[11] = Ratio of unbound average drug concentration in Balb/c mouse at 20 mg/kg, po measured at 24 hrs to IC50 for antiplasmodial activity against multidrug-sensitive Plasmodium falciparum NF54 asexual blood stage assessed as reduction in parasite growth after 72 hrs by LDH assay; type: organism-based; conditions: in vivo
[12] = Volume of distribution at steady state in Balb/C mouse at 2 mg/kg, iv by LC-MS/MS analysis; type: ADME, organism-based; conditions: in vivo, read-out: Vdss; summary of the method: as §1
[13] = Clearance in Balb/C mouse blood at 2 mg/kg, iv by LC-MS/MS analysis; type: ADME, organism-based; conditions: whole blood; summary of the method: as §2
[14] = AUC (0 to t) in Balb/C mouse at 2 mg/kg, iv by LC-MS/MS analysis; type: ADME, organism-based; design: dose 2 mg/kg; conditions: in vivo; summary of the method: as §2
[15] = Selectivity index, ratio of CC50 for cytotoxicity against CHO cells assessed as reduction in cell viability to IC50 for antiplasmodial activity against multidrug-sensitive Plasmodium falciparum NF54 assessed as reduction in parasite growth; type: toxicity, cell-based; conditions: hamster, read-out: Ratio CC50/IC50
[16] = Cmax in Balb/C mouse at 20 mg/kg, po by LC-MS/MS analysis; type: ADME, organism-based; design: route oral, dose 20 mg/kg; conditions: in vivo; summary of the method: as §2
[17] = AUC (0 to t) in Balb/C mouse at 20 mg/kg, po by LC-MS/MS analysis; type: ADME, organism-based; design: dose 20 mg/kg; conditions: in vivo; summary of the method: as §2
[18] = Oral bioavailability in Balb/C mouse at 20 mg/kg by LC-MS/MS analysis; type: ADME, organism-based; conditions: in vivo; summary of the method: as §1
[19] = Terminal half life in Balb/C mouse at 2 mg/kg, iv by LC-MS/MS analysis; type: ADME, organism-based; conditions: in vivo, read-out: beta t1/2 (converted); summary of the method: as §1
[20] = tested on: Hemozoin; assay: Inhibition of beta-hematin formation assessed as reduction in hemozoin formation incubated for 5 hrs by NP40 detergent-mediated assay
Summary of the method: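 Synthetic hemozoin (β-hematin) formation is driven by the detergent Nonidet P-40. Pyridine is then added to detect unreacted hematin. IC50 is derived from this read-out.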

[21] = Selectivity ratio of IC50 for antiplasmodial activity against luciferase-expressing Plasmodium berghei sporozoites liver stage infected in human HepG2 cells expressing GFP-CD81 fusion protein to IC50 for antiplasmodial activity against multidrug-sensitive Plasmodium falciparum NF54; type: functional
[22] = tested on: Plasmodium falciparum; assay: Antiplasmodial activity against early stage (I to III) Plasmodium falciparum NF54 gametocytes incubated for 48 hrs under hypoxia condition by luciferase reporter gene assay; type: functional, organism-based; conditions: NF54, 48 h
[23] = tested on: Plasmodium berghei; assay: Antiplasmodial activity against luciferase-expressing Plasmodium berghei sporozoites liver stage infected in human HepG2 cells expressing GFP-CD81 fusion protein incubated for 48 hrs by luciferase reporter gene based bioluminescence assay; type: functional, organism-based; conditions: HepG2, 48 h
Summary of the method: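 Liver-stage activity was measured in vitro with rodent P. berghei sporozoites. Values are the mean of 3 technical replicates from the luciferase assay; individual values varied less than 2×.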

[24] = tested on: Plasmodium falciparum; assay: Antiplasmodial activity against late stage (IV/V) Plasmodium falciparum NF54 gametocytes at 5 uM incubated for 48 hrs under hypoxia condition by luciferase reporter gene assay relative to control; type: functional
[25] = Terminal half life in Balb/C mouse at 5 mg/kg, po by LC-MS/MS analysis; type: ADME, organism-based; conditions: in vivo, read-out: beta t1/2 (converted); summary of the method: as §1
[26] = Oral bioavailability in Balb/C mouse at 5 mg/kg by LC-MS/MS analysis; type: ADME, organism-based; conditions: in vivo; summary of the method: as §1
[27] = AUC (0 to t) in Balb/C mouse at 5 mg/kg, po by LC-MS/MS analysis; type: ADME, organism-based; design: dose 5 mg/kg; conditions: in vivo; summary of the method: as §2
[28] = Tmax in Balb/C mouse at 5 mg/kg, po by LC-MS/MS analysis; type: ADME, organism-based; conditions: in vivo; summary of the method: as §1
[29] = Cmax in Balb/C mouse at 5 mg/kg, po by LC-MS/MS analysis; type: ADME, organism-based; design: route oral, dose 5 mg/kg; conditions: in vivo; summary of the method: as §2
[30] = Ratio of unbound average drug concentration in Balb/c mouse at 5 mg/kg, po measured at 24 hrs to IC50 for antiplasmodial activity against multidrug-sensitive Plasmodium falciparum NF54 asexual blood stage assessed as reduction in parasite growth after 72 hrs by LDH assay; type: organism-based; conditions: in vivo
[31] = Intrinsic clearance in Balb/c mouse at 20 mg/kg, po by LC-MS/MS analysis; type: ADME, organism-based; conditions: in vivo
[32] = AUC in Balb/c mouse administered orally; type: ADME; conditions: in vivo, po; summary of the method: as §2

| SMILES | IC50 [1] [µM] | IC50 [2] [µM] | IC50 [3] [µM] | solubility thermodynamic at 20 h [5] [µM] | CC50 [6] [µM] | half-life [8] [h] | Cmax [9] [µM] | Tmax [10] [h] | Ratio [11] | Vd [12] [L/kg] | clearance [13] [L/h/kg] | AUCt [14] [µM·h] | selectivity ratio [15] | Cmax [16] [µM] | AUCt [17] [µM·h] | bioavailability [18] [%] | half-life [19] [h] | also measured |
| --- | --- | --- | --- | --- | --- | --- | --- | --- | --- | --- | --- | --- | --- | --- | --- | --- | --- | --- |
| CN1CCCN(c2nccc3[nH]c(-c4ccc(F)c(F)c4)nc23)CC1 | 0.4 | 0.1 | 0.061 | 170 (≈ 58.4 µg/mL) | 14 | – | – | – | – | – | – | – | – | – | – | – | – | CLH [4]: 145 µL/min/mg |
| Fc1cc(F)cc(-c2nc3c(N4CCC(N5CCOCC5)CC4)nccc3[nH]2)c1 | – | – | – | – | – | – | – | – | – | – | – | – | – | – | – | – | – | pKa [7]: 7.4 |
| Cn1ccnc1N1CCN(CC2CCN(c3nccc4[nH]c(-c5cc(F)cc(F)c5)nc34)CC2)CC1 | – | 0.053 | 0.029 | 135 (≈ 66.5 µg/mL) | 33 | 9.2 | 1.6 | 2.3 | 1.5 | 6 | 0.54 | 7.88 | 1140 | 1.7 | 19 | 24 | 12.2 | – |
| CN1CCN(CC2CCN(c3nncc4[nH]c(-c5cc(F)cc(F)c5)nc34)CC2)CC1 | – | 2.9 | 0.58 | 190 (≈ 81.2 µg/mL) | – | – | – | – | – | – | – | – | – | – | – | – | – | IC50 [20]: 25 µM |
| Fc1ccc(-c2nc3c(N4CCC(CN5CCOCC5)CC4)nccc3[nH]2)cc1F | ≤ 3 | 0.12 | 0.051 | 85 (≈ 35.1 µg/mL) | 35 | 13.5 | 0.3 | 0.7 | 4.6 | 20 | 1.18 | 4.17 | 690 | 3.7 | 34.6 | 83 | 25.8 | Ratio IC50 [21]: <=6; IC50 [22]: 1.3 µM; IC50 [23]: 0.29 µM; inhibition at 5 µM [24]: 0% |
| CN1CCN(c2nccc3nc(-c4ccc(F)c(F)c4)[nH]c23)CC1 | – | 0.5 | 0.24 | 130 (≈ 42.8 µg/mL) | – | – | 1 | – | – | 9 | 1.64 | 3.58 | – | – | – | – | 5.9 | half-life [25]: 5.4 h; bioavailability [26]: 36%; AUCt [27]: 3.25 µM·h; Tmax [28]: 0.7 h; Cmax [29]: 1.1 µM; Ratio [30]: 0.1 |
| CN1CCN(C2CCN(c3nccc4[nH]c(-c5cc(F)cc(F)c5)nc34)CC2)CC1 | > 30 | 0.17 | 0.05 | 200 (≈ 82.5 µg/mL) | 30 | 9.8 | 0.3 | 1.5 | 2.5 | 30 | 2.09 | 1.95 | – | 1.5 | 11.8 | 61 | 12.6 | – |
| CN1CCC(N2CCN(c3nccc4[nH]c(-c5ccc(F)c(F)c5)nc34)CC2)CC1 | – | 0.26 | 0.071 | 200 (≈ 82.5 µg/mL) | 33 | 10.8 | 1.7 | 2.3 | 0.9 | 4.3 | 0.684 | 6.77 | 460 | 1.1 | 6.63 | 11 | 8.2 | CL [31]: 3.24 L/h/kg |
| CS(=O)(=O)c1ccc(-c2cnc(N)c(-c3ccc(C(F)(F)F)nc3)c2)cc1 [MMV-048] | – | – | – | – | – | – | – | – | – | – | – | – | – | – | – | – | – | AUC [32]: 465 µM·h |
| Fc1cc(F)cc(-c2cc3c(N4CCC(N5CCOCC5)CC4)nccc3[nH]2)c1 | – | – | – | – | – | – | – | – | – | – | – | – | – | – | – | – | – | pKa [7]: 8.2 |
